Measurements as given in ChEMBL document CHEMBL3400073, “Design, synthesis and biological evaluation of new hybrid anticonvulsants derived from N-benzyl-2-(2,5-dioxopyrrolidin-1-yl)propanamide and 2-(2,5-dioxopyrrolidin-1-yl)butanamide derivatives” (Bioorg Med Chem, 2015).
Active and inactive are the calls of the source. The calls are words filed in the database; no cut-off is given here.

Legend:
Mus musculus [1] = assay: Anticonvulsant activity in intraperitoneally dosed Albino Swiss CD1 mouse after 2 hrs by subcutaneous pentylenetetrazole test; assay type: functional
In short: (§1)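 Male CD-1 mice were dosed ip (0.1 mL/10 g, methylcellulose vehicle), at least four dose groups of 6 mice each. Protection in MES meant no hindlimb tonic extension after a 25 mA, 50 Hz, 0.2 s ear-electrode shock. Protection in scPTZ meant no clonus over 30 min.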

Mus musculus [2] = assay: Anticonvulsant activity in intraperitoneally dosed Albino Swiss CD1 mouse assessed as time to peak effect by maximal electroshock test; assay type: functional
Mus musculus [3] = assay: Neurological toxicity in Albino Swiss CD1 mouse at 100 mg/kg, ip after 0.5 hrs by rotarod test; assay type: organism-based; design: dose 100 mg/kg, route intraperitoneal; details: in vivo
In short: (§2)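 Mice were trained on a 2 cm rod for 3 min, with unlimited trials, at least 24 h before testing. Each was then dosed ip at 100 mg/kg and tested at 10 rpm 0.5 h or 2 h later, in groups of 4. Failure to stay on the rod for at least 1 min indicated neurotoxicity.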

Mus musculus [4] = assay: Anticonvulsant activity in intraperitoneally dosed Albino Swiss CD1 mouse assessed as time to peak effect after 2 hrs by subcutaneous pentylenetetrazole test; assay type: functional
Mus musculus [5] = assay: Anticonvulsant activity in Albino Swiss CD1 mouse at 100 mg/kg, ip after 2 hrs by maximal electroshock test; assay type: functional, organism-based; design: dose 100 mg/kg
In short: (§3)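 Male CD-1 mice, 16–26 g, in groups of 4, each mouse used once, were given 100 mg/kg ip (0.1 mL/10 g, methylcellulose vehicle). MES used 25 mA, 500 V, 50 Hz delivered by ear electrodes for 0.2 s, and absence of hindlimb tonic extension counted as protection. In scPTZ, mice without clonic convulsions over 30 min of observation counted as protected. Both tests were run 0.5 h or 2 h after dosing.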

Mus musculus [6] = assay: Protective index, ratio of neurotoxic TD50 in Albino Swiss CD1 mouse by rotarod test to anticonvulsant ED50 in Albino Swiss CD1 mouse by subcutaneous pentylenetetrazole test
In short: (§4)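 The protective index is the rotarod TD50 divided by the MES or scPTZ ED50. Each value came from ip dosing in male CD-1 mice with probit analysis, and the reference drugs were tested under the same conditions.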

Mus musculus [7] = assay: Anticonvulsant activity in intraperitoneally dosed Albino Swiss CD1 mouse by maximal electroshock test; assay type: functional; details: Albino Swiss CD1, ip; in short: as §1
Mus musculus [8] = assay: Anticonvulsant activity in Albino Swiss CD1 mouse at 100 mg/kg, ip after 0.5 hrs by subcutaneous pentylenetetrazole test; assay type: functional, organism-based; design: dose 100 mg/kg; in short: as §3
Mus musculus [9] = assay: Anticonvulsant activity in intraperitoneally dosed Albino Swiss CD1 mouse by subcutaneous pentylenetetrazole test; assay type: functional; in short: as §1
Mus musculus [10] = species on record: Mus musculus; assay: Protective index, ratio of neurotoxic TD50 in Albino Swiss CD1 mouse by rotarod test to anticonvulsant ED50 in Albino Swiss CD1 mouse by maximal electroshock test; in short: as §4
Mus musculus [11] = assay: Anticonvulsant activity in intraperitoneally dosed Albino Swiss CD1 mouse after 0.5 hrs by maximal electroshock test; assay type: functional; in short: as §1
Mus musculus [12] = assay: Neurological toxicity in Albino Swiss CD1 mouse at 100 mg/kg, ip after 2 hrs by rotarod test; assay type: organism-based; design: dose 100 mg/kg, route intraperitoneal; details: in vivo; in short: as §2
[13] = Neurological toxicity in intraperitoneally dosed Albino Swiss CD1 mouse by rotarod test; assay type: organism-based; details: in vivo, ip
In short: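 Mice trained on the rotarod were given various ip doses, four groups in all, and tested at 10 rpm. Failure to stay on the rod for at least 1 min indicated neurotoxicity.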

Mus musculus [14] = assay: Anticonvulsant activity in intraperitoneally dosed Albino Swiss CD1 mouse after 0.5 hrs by subcutaneous pentylenetetrazole test; assay type: functional; in short: as §1
[15] = Cytotoxic activity against human IMR32 cells at 0.01 to 250 uM after 48 hrs by formazan based EZ4U assay; assay type: cell-based; details: imr-32, 48 h
In short: (§5)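 HEK-293 cells (1.5 × 10^4/well) and IMR-32 cells (2 × 10^4/well) were grown in DMEM with 10% FBS for 24 h to 60% confluence. Compound was diluted from a 25 mM DMSO stock to 0.01–250 µM final, with DMSO at or below 1%, and incubated 48 h at 37 °C in 5% CO2. EZ4U reagent was added for 5 h, then absorbance was read at 492 nm.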

Mus musculus [16] = assay: Anticonvulsant activity in Albino Swiss CD1 mouse at 100 mg/kg, ip after 2 hrs by subcutaneous pentylenetetrazole test; assay type: functional, organism-based; design: dose 100 mg/kg; in short: as §3
HEK293 = assay: Antiproliferative activity against HEK293 cells at 0.01 to 250 uM after 48 hrs by formazan based EZ4U assay; assay type: cell-based; details: human, hek293, 48 h; in short: as §5
Mus musculus [17] = assay: Anticonvulsant activity in Albino Swiss CD1 mouse at 100 mg/kg, ip after 0.5 hrs by maximal electroshock test; assay type: functional, organism-based; design: dose 100 mg/kg; in short: as §3
Mus musculus [18] = assay: Potency index, ratio of ED50 for […] acid to ED50 for compound in intraperitoneally dosed Albino Swiss CD1 mouse by subcutaneous pentylenetetrazole test; assay type: functional
Mus musculus [19] = assay: Ratio of protective index for […] acid to protective index for compound in intraperitoneally dosed Albino Swiss CD1 mouse
Liver microsome = assay: Drug metabolism in human liver microsomes assessed as metabolite formation treated with 50 uM 2-(2,5-Dioxopyrrolidin-1-yl)-N-(2-fluorobenzyl)propanamide pre-incubated at 37 degC for 5 mins before addition of NADPH regeneration system measured after 120 mins by UPLC-MS/MS method; assay type: ADME; details: 2 h
In short: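 Pooled human liver microsomes from adult males and females were used at 1 mg/ml in 0.1 M Tris-HCl, pH 7.4. After the 5 min preincubation, the NADPH regeneration system was added and the reaction ran for 120 min. It was quenched with cold methanol and centrifuged, and the supernatant was analysed by UPLC-MS/MS with ESI on a tandem quadrupole.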

Mus musculus [20] = assay: Anticonvulsant activity in intraperitoneally dosed Albino Swiss CD1 mouse after 2 hrs by maximal electroshock test; assay type: functional; in short: as §1

Row | Structure (SMILES) | MED50 (Mus musculus [1]) [mg/kg] | Time (Mus musculus [2]) [h] | Activity (Mus musculus [3]) | Time (Mus musculus [4]) [h] | Activity (Mus musculus [5]) | Ratio TD50/ED50 (Mus musculus [6]) | ED50 (Mus musculus [7]) [mg/kg] | ED50 (Mus musculus [9]) [mg/kg] | Ratio TD50/ED50 (Mus musculus [10]) | MED50 (Mus musculus [11]) [mg/kg] | Activity (Mus musculus [12]) | TD50 [13] [mg/kg] | MED50 (Mus musculus [14]) [mg/kg] | Activity (Mus musculus [16]) | Activity (Mus musculus [17]) | also measured
1 | CC(C(=O)NCc1ccc(C(F)(F)F)cc1)N1C(=O)CCC1=O (racemic) | 100 | 0.5 | Non-toxic | 2 | inactive | 2.62 | 80 | 54.5 | 1.78 | 100 | Non-toxic | 143 |  |  |  | Activity (Mus musculus [8]): inactive
2 | CC(C(=O)NCc1ccccc1F)N1C(=O)CCC1=O (racemic) |  | 0.5 | Non-toxic | 0.5 | inactive |  |  |  |  | 100 | Non-toxic |  | 100 | inactive |  | Activity [15]: Non-toxic; Activity (HEK293): Non-toxic
3 | CCC(C(=O)NCc1ccc(F)cc1)N1C(=O)CCC1=O (racemic) |  | 0.5 | Non-toxic | 0.5 | inactive | 3.22 |  | 83.4 |  |  | Non-toxic | 268 | 100 | inactive | inactive | 
4 | CCC(C(=O)NCc1cccc(F)c1)N1C(=O)CCC1=O (racemic) |  | 0.5 | Non-toxic | 0.5 | inactive | 6.89 |  | 47.4 |  |  | Non-toxic | 327 | 100 | inactive | inactive | Ratio ED50 (Mus musculus [18]): 2.96; Ratio (Mus musculus [19]): 3.05
5 | O=C(NCc1ccccc1F)C(CO)N1C(=O)CCC1=O (stereo not given) |  |  |  |  |  |  |  |  |  |  |  |  |  |  |  | Drug metabolism (Liver microsome): metabolite_detected
6 | CCC(C(=O)NCc1ccc(Cl)cc1)N1C(=O)CCC1=O (racemic) | 100 | 0.5 | Non-toxic | 0.5 | inactive | 3.43 | 95.3 | 50.8 | 1.83 | 100 | Non-toxic | 174 | 100 |  |  | 
7 | CCC(C(=O)NCc1ccccc1Cl)N1C(=O)CCC1=O (racemic) | 100 | 0.5 | Non-toxic | 0.5 | inactive | 5.47 | 113 | 76.4 | 3.7 | 100 | Non-toxic | 418 | 100 |  |  | 
8 | CCC(C(=O)NCc1cccc(Cl)c1)N1C(=O)CCC1=O (racemic) |  | 0.5 | Non-toxic | 0.5 | inactive | 2.28 | 96.5 | 78.8 | 1.12 | 100 | Non-toxic | 180 | 100 | inactive |  | 
9 | CCC(C(=O)NCc1ccccc1C(F)(F)F)N1C(=O)CCC1=O (racemic) | 100 | 0.5 | Non-toxic | 0.5 | inactive |  | > 150 |  |  |  | Non-toxic |  |  |  | inactive | Activity (Mus musculus [8]): inactive
10 | CCC(C(=O)NCc1cccc(C(F)(F)F)c1)N1C(=O)CCC1=O (racemic) |  | 0.5 | Non-toxic | 0.5 | inactive | 2.12 |  | 77.4 |  |  | Non-toxic | 163 | 100 | inactive | inactive | 
11 | CC(C(=O)NCc1ccc(Cl)cc1)N1C(=O)CCC1=O (racemic) |  | 0.5 | Non-toxic | 0.5 | inactive | 5.23 | 91.8 | 43.6 | 2.48 | 100 | Non-toxic | 228 | 100 | inactive |  | 
12 | CC1CC(=O)N(C(C)C(=O)NCc2ccc(C(F)(F)F)cc2)C1=O (racemic) |  | 2 | Non-toxic | 2 |  |  | > 150 |  |  |  | Non-toxic |  |  | inactive | inactive | Activity (Mus musculus [8]): inactive; MED50 (Mus musculus [20]): 100 mg/kg
13 | CCC(C(=O)NCc1ccccc1F)N1C(=O)CCC1=O (racemic) | 100 | 0.5 | Non-toxic | 0.5 | inactive | 5.27 |  | 65.7 |  |  | Non-toxic | 346 | 100 |  | inactive | 
